Some results are limits rather than exact numbers.

The nature of data set [1]: Oral bioavailability in Sprague-Dawley rat at 10 mg/kg by LC-MS/MS method. Type of data set: ADME, organism-based. The conditions noted are these: in vivo. The gist of the method:
(§1)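 Single-dose PK: iv bolus 2 mg/kg in 5% DMSO/40% PEG400/55% saline and/or oral gavage 10 mg/kg as 0.445% microcrystalline cellulose microsuspension; BALB/C nude mice (15−20 g, N = 16 per arm) or male Sprague−Dawley rats (250 ± 20 g, N = 3). Blood at eight (po) or nine (iv) time points into sodium heparin, plasma by LC-MS/MS, noncompartmental analysis.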

Data set [2] in a line: Clearance in human liver microsomes at 1 uM incubated for 10 mins by LC-MS/MS method. The class given is ADME, Microsome. The gist of the method:
(§2)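 Liver microsomes (human or mouse, 0.5 mg/mL) in 100 mM potassium phosphate pH 7.4 with 1 μM compound, prewarmed 10 min at 37 °C, started with NADPH (10 mM); stopped at 0, 3, 6, 9, 15, 30 min with ice-cold methanol containing tolbutamide internal standard; LC-MS/MS. Hepatic clearance (mL/min/kg) calculated from intrinsic clearance.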

Data set [3] in a line: AUC in Sprague-Dawley rat at 10 mg/kg, po or 2 mg/kg, iv by LC-MS/MS method. The class given is ADME, organism-based. The settings on record: plasma. The gist of the method:
(§3)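 Male Sprague−Dawley rats (250 ± 20 g; N = 3); iv bolus 2 mg/kg in 5% DMSO/40% PEG400/55% saline and/or gavage 10 mg/kg in 0.445% microcrystalline cellulose microsuspension; plasma from heparinized blood at eight (po) or nine (iv) time points, LC-MS/MS, noncompartmental analysis.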

Data set [4] can be described thus: Cmax in Sprague-Dawley rat at 10 mg/kg, po or 2 mg/kg, iv by LC-MS/MS method. Type of data set: ADME, organism-based. The settings on record: in vivo. The gist of the method: as §3
The target of data set [5] is Histone deacetylase (Homo sapiens) (UniProt Q13547+O15379+Q9UBN7+Q92769+Q9UQL6+Q8WUI4+Q9BY41+Q96DB2+P56524+Q9UKV0+Q969S8). Description: Inhibition of Class 1 histone deacetylase in human HeLa cells assessed as induction in p21 protein expression at 3 uM incubated for 16 hrs by luciferase reporter gene assay relative to HDAC inhibitor entinostat. Type of data set: cell-based. Details: scale not given: the % may be the effect or the level left. In general terms: A reporter such as luciferase makes a cellular process visible.

Data set [6] can be described thus: Tmax in Sprague-Dawley rat at 10 mg/kg, po or 2 mg/kg, iv by LC-MS/MS method. Type of data set: ADME, organism-based. The conditions noted are these: in vivo. The gist of the method: as §1
A short description of data set [7]: Clearance in Sprague-Dawley rat at 10 mg/kg, po or 2 mg/kg, iv by LC-MS/MS method. The class given is ADME, organism-based. The conditions noted are these: in vivo. The gist of the method:
as §3

Data set [8] in a line: Clearance in mouse liver microsomes at 1 uM incubated for 10 mins by LC-MS/MS method. The class given is ADME, Microsome. The gist of the method: as §2
(Microsomes from liver hold many membrane-bound enzymes, among them those of drug oxidation.)

Data set [9] can be described thus: Volume of distribution at steady state in Sprague-Dawley rat at 10 mg/kg, po or 2 mg/kg, iv by LC-MS/MS method. The class given is ADME, organism-based. The conditions noted are these: in vivo, read-out: Vdss. The gist of the method:
as §1

In a further data set the test system is BGC-823. The class given is functional, Homo sapiens.
In a further data set the test system is Bel-7402. Type of data set: functional, Homo sapiens.
The subject of the next data set is SK-HEP1. Type of data set: functional, Homo sapiens.
The next data set deals with SGC-7901. The class given is functional, Homo sapiens.
The subject of the next data set is MGC-803. Type of data set: functional, Homo sapiens.
For a further data set, the system named is HGC-27. Type of data set: functional, Homo sapiens.
Another data set has as its system SMMC-7721. The class given is functional, Homo sapiens.
A short description of data set [10]: Volume of distribution at steady state in BALB/C mouse at 5 mg/kg, po or 1 mg/kg, iv by LC-MS/MS method. Type of data set: ADME, organism-based. The conditions noted are these: in vivo, read-out: Vdss. The gist of the method:
(§4)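 Nude-mouse PK at reduced doses, 1 mg/kg iv bolus (5% DMSO, 40% PEG400, 55% saline) and 5 mg/kg oral gavage (microcrystalline cellulose microsuspension); plasma from serial heparinized blood samples (eight po, nine iv time points) quantified by LC-MS/MS, parameters by noncompartmental methods.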

Data set [11] can be described thus: Tmax in BALB/C mouse at 5 mg/kg, po or 1 mg/kg, iv by LC-MS/MS method. Type of data set: ADME, organism-based. The settings on record: in vivo. The gist of the method: as §4
A short description of data set [12]: Cmax in BALB/C mouse at 5 mg/kg, po or 1 mg/kg, iv by LC-MS/MS method. The class given is ADME, organism-based. The conditions noted are these: in vivo. The gist of the method: (§5)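 BALB/C nude mice (15−20 g) given 5 mg/kg po and 1 mg/kg iv; blood collected at eight (po) or nine (iv) time points into sodium heparin tubes, plasma stored at −20 °C, measured by LC-MS/MS and analysed noncompartmentally.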

Data set [13] can be described thus: Oral bioavailability in BALB/C mouse at 5 mg/kg by LC-MS/MS method. The class given is ADME, organism-based. The conditions noted are these: in vivo. The gist of the method:
as §5

The nature of data set [14]: AUC in BALB/C mouse at 5 mg/kg, po or 1 mg/kg, iv by LC-MS/MS method. The class given is ADME, organism-based. The settings on record: plasma. The gist of the method: as §5
Data set [15] can be described thus: Half life in BALB/C mouse at 5 mg/kg, po or 1 mg/kg, iv by LC-MS/MS method. Type of data set: ADME, organism-based. The conditions noted are these: in vivo. The gist of the method: as §5
Data set [16] is described as follows: Clearance in BALB/C mouse at 5 mg/kg, po or 1 mg/kg, iv by LC-MS/MS method. The class given is ADME, organism-based. The conditions noted are these: in vivo. The gist of the method: as §5

`CN1C[C@H](C(=O)Nc2ccc(Cl)cc2)[C@@H](c2ccc(/C=C/C(=O)Nc3ccccc3N)nn2)C1` (racemic) had a bioavailability in data set [1] of 9%. The CLhep predicted at 1 µM in data set [2] was 12 mL/min/kg; in [8], 41 mL/min/kg. The compound further gave an AUC in [3] of 116 ng·h/mL. In data set [4], the highest level (Cmax) was 33 ng/mL. In addition, the Activity in data set [5] was above 300%. In data set [6], the Tmax was determined as 4 h. In addition, the clearance in data set [7] worked out at 120 mL/min/kg. In [9], the Vd was 19 L.
Regarding `Nc1ccccc1NC(=O)c1ccc(CNC(=O)OCc2cccnc2)cc1` [ENTINOSTAT], the GI90 in the data set with BGC-823 is 7.1 µM; in the data set with Bel-7402 it was 8 µM; with SK-HEP1 it was 13 µM; in the data set on SGC-7901 it was 2.5 µM; in the data set on MGC-803, 8.9 µM; in the data set with HGC-27 it was above 30 µM. The compound further registered a GI90 in the data set with SMMC-7721 of 11 µM.
Regarding `CN1C[C@H](C(=O)Nc2ccc(Cl)cc2)[C@@H](c2ccc(/C=C/C(=O)Nc3ccccc3N)cn2)C1` (racemic), the Vd in data set [10] was 4 L. Moreover, the CLhep predicted at 1 µM was 6 mL/min/kg in data set [2] and 36 mL/min/kg in data set [8]. For the same compound, the time to peak (Tmax) in [11] is 0.17 h. In data set [12], this compound registered a maximum concentration (Cmax) of 60 ng/mL. In addition, the Activity in data set [5] came to 100%. This compound registered a bioavailability in data set [13] of 19%. The same compound displayed an AUC in data set [14] of 204 ng·h/mL. In data set [15], this compound had a half-life of 4.6 h. In addition, the clearance in data set [16] is 79 mL/min/kg.

The term bioavailability denotes the share of a dose that reaches the circulation, judged against a reference dose that is usually intravenous. What is called AUC is the area under the concentration-time curve, a measure of exposure. In general, Cmax refers to the maximum level reached in the sampled fluid or tissue. Usually Tmax stands for the time at which the peak concentration occurs. The term half-life denotes the time in which the quantity being followed falls by half.

The values above are taken from ChEMBL document CHEMBL2177000, “Pharmacokinetic optimization of class-selective histone deacetylase inhibitors and identification of associated candidate predictive biomarkers of hepatocellular carcinoma tumor response” (J Med Chem, 2012).
